Measured values reported in ChEMBL document CHEMBL1158750, “Merosesquiterpenes from two sponges of the genus Dysidea” (2005).

Legend:
Type in all cases: functional
Conditions in all cases: for CC50: read-out: LC50 (the source's name)
MDA-MB-231 = test: Cytotoxicity against human MDA-MB-231 cells by SRB assay
In short: (§1)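 Human tumor cell line (A-549 lung carcinoma, HT-29 colon adenocarcinoma, MDA-MB-231 mammary gland adenocarcinoma) growth and viability measured by colorimetric sulforhodamine B (SRB) staining. Parameters derived were GI50 (50% growth inhibition), TGI (total growth inhibition) and LC50 (50% cell killing).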

A549 = test: Cytotoxicity against human A549 cells by SRB assay; in short: as §1
HT-29 = test: Cytotoxicity against human HT-29 cells by SRB assay; in short: as §1

CC1(C)CCC[C@]2(C)[C@@H](Cc3cc(O)ccc3O)[C@](C)(O)CC[C@@H]12
GI50 (MDA-MB-231): 27.7 µM | GI50 (A549): 17.4 µM

C=C1CCC[C@H]2[C@](C)(Cc3cc(OC(C)=O)ccc3O)[C@@H](C)CC[C@]12C
GI50 (MDA-MB-231): 21 µM | GI50 (A549): 25.5 µM

CC(=O)Oc1ccc(O)c(C[C@H]2C(C)=CC[C@H]3C(C)(C)CCC[C@]23C)c1O
GI50 (MDA-MB-231): 10.5 µM | TGI (MDA-MB-231): 11 µM | CC50 (MDA-MB-231): 11.8 µM | GI50 (A549): 10.5 µM | TGI (A549): 11 µM | CC50 (A549): 11.8 µM | GI50 (HT-29): 11.3 µM | TGI (HT-29): 12.6 µM | CC50 (HT-29): 14 µM

CC1=CC[C@H]2C(C)(C)CCC[C@]2(C)[C@H]1C[C@H]1C(=O)C=C[C@@H]1O [DYSIENONE]
GI50 (MDA-MB-231): 15.2 µM | TGI (MDA-MB-231): 16.5 µM | CC50 (MDA-MB-231): 17.9 µM | GI50 (A549): 12.9 µM | TGI (A549): 13.6 µM | CC50 (A549): 14.2 µM | GI50 (HT-29): 13.6 µM | TGI (HT-29): 14.2 µM | CC50 (HT-29): 15.2 µM
